Measurements from different studies.
Target: Ephrin type-B receptor 4 (EPHB4, Homo sapiens, UniProt P54760)
Sequence (P54760 16-987, as in one of the studies): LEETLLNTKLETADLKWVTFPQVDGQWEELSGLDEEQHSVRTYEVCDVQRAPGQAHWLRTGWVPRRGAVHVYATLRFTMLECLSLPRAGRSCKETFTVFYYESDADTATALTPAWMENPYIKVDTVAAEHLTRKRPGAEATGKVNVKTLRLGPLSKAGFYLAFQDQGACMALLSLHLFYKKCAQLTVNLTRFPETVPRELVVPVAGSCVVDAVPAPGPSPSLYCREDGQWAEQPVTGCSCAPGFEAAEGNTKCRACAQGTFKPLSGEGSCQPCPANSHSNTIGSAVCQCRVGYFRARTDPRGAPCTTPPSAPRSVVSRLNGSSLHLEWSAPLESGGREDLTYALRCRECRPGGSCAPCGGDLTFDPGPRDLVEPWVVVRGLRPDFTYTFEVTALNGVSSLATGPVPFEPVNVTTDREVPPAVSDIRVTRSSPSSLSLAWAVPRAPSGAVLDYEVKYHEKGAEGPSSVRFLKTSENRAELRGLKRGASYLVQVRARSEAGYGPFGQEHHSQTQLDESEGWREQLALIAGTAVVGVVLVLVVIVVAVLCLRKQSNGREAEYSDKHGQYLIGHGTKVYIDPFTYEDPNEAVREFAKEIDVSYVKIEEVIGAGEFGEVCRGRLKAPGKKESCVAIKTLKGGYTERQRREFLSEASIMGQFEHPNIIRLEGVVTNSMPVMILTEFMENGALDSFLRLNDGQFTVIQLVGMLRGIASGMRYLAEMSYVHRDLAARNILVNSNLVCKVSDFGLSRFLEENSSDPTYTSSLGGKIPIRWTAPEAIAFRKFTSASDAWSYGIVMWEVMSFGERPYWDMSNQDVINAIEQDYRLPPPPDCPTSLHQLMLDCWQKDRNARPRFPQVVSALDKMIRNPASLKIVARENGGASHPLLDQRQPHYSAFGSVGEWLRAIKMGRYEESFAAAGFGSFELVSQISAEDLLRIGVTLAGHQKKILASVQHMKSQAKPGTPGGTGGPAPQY

| SMILES | observed | technique | tested at | remaining binding |
| --- | --- | --- | --- | --- |
| N[C@@H]1CCN(c2nccc(-c3cnn4ncccc34)n2)C1 | binding | – | 1 µM | 100% |
| C[C@H](c1ccc(F)cc1)N(Cc1cccc(C(=O)O)c1)C(=O)c1cnc2ccccc2c1 | cell-free assay | competition with immobilised ligand | 1 µM | 100% |
| CC1CCCN1c1nccc(-c2cnn3ncccc23)n1 (stereo not drawn) | binding | – | 1 µM | 100% |
| O=C(O)[C@@H]1[C@@H](Cn2nnc3ccccc3c2=O)CC[C@H]1C(=O)c1ccc(OCCC2CCOCC2)cc1 | cell-free assay | competition with immobilised ligand | 1 µM | 100% |
| O=C(c1ccc(Nc2nccc(-c3cc4ccccc4s3)n2)cc1)N1CCC(N2CCCC2)CC1 | binding | competition with immobilised ligand | 1 µM | 87% |
| Cc1cnn2ncc(-c3ccnc(N(C)C)n3)c2c1 | binding | – | 1 µM | 94% |
| CCN1CCN(Cc2ccc(C(=O)Nc3ccc(C)c(Oc4ccc5c(c4)CC(=O)N5)c3)cc2C(F)(F)F)CC1 | binding | competition with immobilised ligand | 1 µM | 90% |
| CN(C)C(=O)Cn1cc(-c2nc(C3(c4ccc(-c5cnc(N)nc5)cc4)CC3)no2)cn1 | cell-free assay | competition with immobilised ligand | 1 µM | 100% |
| C=CC(=O)N1CCC(C(=O)NCC(=O)N2CCN(c3nc(-c4cnc(N)nc4C(F)F)nc(N4CCOCC4)n3)CC2)CC1 | binding | competition with immobilised ligand | 1 µM | 100% |
| Nc1ncc2c(n1)-c1c([nH]c3ccc(C#CC4CC4)cc13)CCCC2 | binding | competition with immobilised ligand | 1 µM | 100% |
| O=C(NCC1CCOCC1)c1n[nH]cc1NC(=O)c1c(F)cccc1F | binding | competition with immobilised ligand | 1 µM | 100% |
| CCC(=O)N[C@H]1CC[C@@H](C(=O)N(C)c2ccc(-c3nc4ccccc4o3)cc2)C1 | cell-free assay | competition with immobilised ligand | 1 µM | 73% |
| COc1ccnn2ncc(-c3ccnc(N(C)C)n3)c12 | binding | – | 1 µM | 86% |
| Cc1cnc(Nc2ccc(C(=O)N3CCC(N4CCCC4)CC3)cc2)nc1-c1cc2ccccc2s1 | binding | competition with immobilised ligand | 1 µM | 27% |
| C[C@@H](c1ccc(-n2cnc3c(N)ncnc32)cc1)N1CCc2nn(C)c(Cc3ccccc3)c2C1=O | binding | competition with immobilised ligand | 0.1 µM | 95% |
| C[C@@H]1CN(c2cc(-c3n[nH]c4ccc(OC5(C)CC5)cc34)ncn2)C[C@H](C)O1 | cell-free assay | competition with immobilised ligand | 0.1 µM | 79% |
| c1cnn2ncc(-c3ccnc(N4CCC45COC5)n3)c2c1 | binding | – | 1 µM | 92% |
| Cc1noc([C@H]2C[C@@H](c3ccc(C(F)(F)F)cc3)CN(C(=O)N3CCS(=O)(=O)C3)C2)n1 | cell-free assay | competition with immobilised ligand | 1 µM | 100% |
| CNC(=O)[C@@H]1CC[C@@H](n2c(-c3ccc4cnccc4c3)nc3ccc(C(=O)NCc4cccc(C(N)=O)c4)cc32)C1 | binding | competition with immobilised ligand | 1 µM | 100% |
| C[C@H]1CCN(c2nccc(-c3cnn4ncccc34)n2)C1 | binding | – | 1 µM | 100% |
| O=C(NCCCN1CCOCC1)c1ccc(Nc2nccc(-c3cc4ccccc4s3)n2)cc1 | binding | competition with immobilised ligand | 1 µM | 78% |
